Reference: ChEMBL document CHEMBL4257516, “Synthesis and cellular penetration properties of new phosphonium based cationic amphiphilic peptides” (Medchemcomm, 2018)
Calls of active or inactive are those of the source. No cut-off for these calls is given here. Residues, ends and D or L forms follow the SMILES beside them. *: point of attachment. BODIPY(FL) = CC1=CC(C)=[N+]2C1=Cc1ccc(CCC(=O)*)n1[B-]2(F)F; Propyl(3-PMe3+) = C[P+](C)(C)CCC*; CH2CH2P(+)Me3 = C[P+](C)(C)CC*

Key:
[1] = Drug uptake in membrane containing structure of human MCF7 cells at 20 uM after 3 hrs by DAPI/rhodamine phalloidin staining-based fluorescence microscopic method; assay type: ADME, cell membranes; conditions: mcf7, 3 h
Procedure, shortened: (§1)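 MCF7 cells incubated with 20 μM BODIPY-Fl-labelled peptides (label coupled at the N-terminus) using a slightly modified literature protocol. Nuclei counterstained with DAPI and actin cytoskeleton with rhodamine phalloidin. Imaged by fluorescence microscopy; green, blue and red channels merged to localise peptide. Free BODIPY ligand served as control for green signal.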

MCF7 = test: Binding affinity to actin in human MCF7 cells at 20 uM after 3 hrs by DAPI/rhodamine phalloidin staining-based fluorescence microscopic method; assay type: cell-based; procedure, shortened: as §1
[2] = Drug uptake in nucleus of human MCF7 cells at 20 uM after 3 hrs by DAPI/rhodamine phalloidin staining-based fluorescence microscopic method; assay type: ADME, subcellular; conditions: mcf7, 3 h
Procedure, shortened: (§2)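 Peptides labelled at the N-terminus with BODIPY-Fl; MCF7 cells incubated with 20 μM labelled peptide by a modified literature protocol. Imaged by fluorescence microscopy with DAPI for nuclei and rhodamine phalloidin for cytoskeleton. Green, blue and red images were merged to localise the peptide. Free BODIPY ligand served as a control for green signal.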

[3] = Drug uptake in cytoplasm of human MCF7 cells at 20 uM after 3 hrs by DAPI/rhodamine phalloidin staining-based fluorescence microscopic method; assay type: ADME, subcellular; conditions: mcf7, 3 h; procedure, shortened: as §2
[4] = Hemolytic activity in horse erythrocytes at 512 uM after 1 hr relative to control; assay type: ADME, cell-based, Equus caballus, Erythrocyte; conditions: read-out: Activity
Procedure, shortened: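 Horse erythrocytes exposed to peptides (TFA salts, C-terminal amide, free N-terminus) at 512 μM; haemolysis as percent, triplicate determinations, reported as mean ± SEM.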

[5] = Cytotoxicity against HEK293 cells assessed as cell viability at 256 uM after 24 hrs by Alamar blue assay relative to control; assay type: cell-based; conditions: human, read-out: Activity
Procedure, shortened: (§3)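 HEK 293 cells exposed to peptides (TFA salts, C-terminal amide, free N-terminus) at 256 and 512 μM; viability as percent, run in triplicate, reported as mean ± SEM.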

[6] = Cytotoxicity against HEK293 cells assessed as cell viability at 512 uM after 24 hrs by Alamar blue assay relative to control; assay type: cell-based; conditions: human, read-out: Activity; procedure, shortened: as §3
Escherichia coli = test: Antibacterial activity against extended-spectrum beta-lactamases producing Escherichia coli clinical strain 64771 after overnight incubation by microbroth dilution assay; assay type: functional
[7] = Drug uptake in golgi apparatus of human MCF7 cells at 20 uM after 3 hrs by DAPI/rhodamine phalloidin staining-based fluorescence microscopic method; assay type: ADME, subcellular; conditions: mcf7, 3 h; procedure, shortened: as §2

| Compound | Activity (MCF7) | Drug uptake [2] | Drug uptake [3] | other results |
| --- | --- | --- | --- | --- |
| CC[C@H](C)[C@H](NC(=O)[C@H](Cc1c[nH]c2ccccc12)NC(=O)[C@H](CSCC[P+](C)(C)C)NC(=O)[C@H](Cc1c[nH]c2ccccc12)NC(=O)[C@H](Cc1c[nH]c2ccccc12)NC(=O)[C@H](CSCC[P+](C)(C)C)NC(=O)[C@H](CSCC[P+](C)(C)C)NC(=O)CCc1ccc2n1[B-](F)(F)[N+]1=C(C)C=C(C)C1=C2)C(=O)N[C@@H](CSCC[P+](C)(C)C)C(=O)N[C@@H](Cc1c[nH]c2ccccc12)C(N)=O.O=C([O-])C(F)(F)F.O=C([O-])C(F)(F)F.O=C([O-])C(F)(F)F.O=C([O-])C(F)(F)F ({BODIPY(FL)}-C(CH2CH2P(+)Me3)C(CH2CH2P(+)Me3)WWC(CH2CH2P(+)Me3)WIC(CH2CH2P(+)Me3)W-NH2) | – | – | – | Drug uptake [1]: Active |
| CC[C@H](C)[C@H](NC(=O)[C@H](Cc1c[nH]c2ccccc12)NC(=O)[C@H](CSCC[P+](C)(C)C)NC(=O)[C@H](Cc1c[nH]c2ccccc12)NC(=O)[C@H](Cc1c[nH]c2ccccc12)NC(=O)[C@H](CSCCC[P+](C)(C)C)NC(=O)[C@H](CSCC[P+](C)(C)C)NC(=O)CCc1ccc2n1[B-](F)(F)[N+]1=C(C)C=C(C)C1=C2)C(=O)N[C@@H](CSCCC[P+](C)(C)C)C(=O)N[C@@H](Cc1c[nH]c2ccccc12)C(N)=O.O=C([O-])C(F)(F)F.O=C([O-])C(F)(F)F.O=C([O-])C(F)(F)F.O=C([O-])C(F)(F)F ({BODIPY(FL)}-C(CH2CH2P(+)Me3)C(Propyl(3-PMe3+))WWC(CH2CH2P(+)Me3)WIC(Propyl(3-PMe3+))W-NH2) | Active | Not Active | Active | – |
| H-KRWWKWIRW-NH2 | – | – | – | hemolysis at 1 h, 512 µM [4]: 14.3%; viability at 24 h, 256 µM [5]: 2%; viability at 24 h, 512 µM [6]: 0%; MIC (Escherichia coli): 1.5 µM |
| CC1=CC(C)=[N+]2C1=Cc1ccc(CCC(=O)N[C@@H](CSCCC[P+](C)(C)C)C(=O)N[C@@H](Cc3ccccc3)C(=O)N[C@@H](Cc3ccccc3)C(=O)N[C@@H](CSCCC[P+](C)(C)C)C(=O)N[C@@H](Cc3ccccc3)C(=O)N[C@@H](Cc3ccccc3)C(=O)N[C@@H](CSCCC[P+](C)(C)C)C(=O)N[C@@H](Cc3ccccc3)C(=O)N[C@@H](Cc3ccccc3)C(=O)N[C@@H](CSCCC[P+](C)(C)C)C(N)=O)n1[B-]2(F)F.O=C([O-])C(F)(F)F.O=C([O-])C(F)(F)F.O=C([O-])C(F)(F)F.O=C([O-])C(F)(F)F ({BODIPY(FL)}-C(Propyl(3-PMe3+))FFC(Propyl(3-PMe3+))FFC(Propyl(3-PMe3+))FFC(Propyl(3-PMe3+))-NH2) | Active | Active | – | – |
| CC[C@H](C)[C@H](NC(=O)[C@H](Cc1c[nH]c2ccccc12)NC(=O)[C@H](CSCCC[P+](C)(C)C)NC(=O)[C@H](Cc1c[nH]c2ccccc12)NC(=O)[C@H](Cc1c[nH]c2ccccc12)NC(=O)[C@H](CSCCC[P+](C)(C)C)NC(=O)[C@H](CSCCC[P+](C)(C)C)NC(=O)CCC1=[N+]2C(=Cc3c(C)cc(C)n3[B-]2(F)F)C=C1)C(=O)N[C@@H](CSCCC[P+](C)(C)C)C(=O)N[C@@H](Cc1c[nH]c2ccccc12)C(N)=O.O=C([O-])C(F)(F)F.O=C([O-])C(F)(F)F.O=C([O-])C(F)(F)F.O=C([O-])C(F)(F)F ({BODIPY(FL)}-C(Propyl(3-PMe3+))C(Propyl(3-PMe3+))WWC(Propyl(3-PMe3+))WIC(Propyl(3-PMe3+))W-NH2) | Active | Not Active | Active | – |
| CC1=CC(C)=[N+]2C1=Cc1ccc(CCC(=O)N[C@@H](CSCC[P+](C)(C)C)C(=O)N[C@@H](Cc3ccccc3)C(=O)N[C@@H](Cc3ccccc3)C(=O)N[C@@H](CSCC[P+](C)(C)C)C(=O)N[C@@H](Cc3ccccc3)C(=O)N[C@@H](Cc3ccccc3)C(=O)N[C@@H](CSCC[P+](C)(C)C)C(=O)N[C@@H](Cc3ccccc3)C(=O)N[C@@H](Cc3ccccc3)C(=O)N[C@@H](CSCC[P+](C)(C)C)C(N)=O)n1[B-]2(F)F.O=C([O-])C(F)(F)F.O=C([O-])C(F)(F)F.O=C([O-])C(F)(F)F.O=C([O-])C(F)(F)F ({BODIPY(FL)}-C(CH2CH2P(+)Me3)FFC(CH2CH2P(+)Me3)FFC(CH2CH2P(+)Me3)FFC(CH2CH2P(+)Me3)-NH2) | – | Active | – | Drug uptake [7]: Active |
